{"data": "Published values of several laboratories", "target": "Myotonin-protein kinase (DMPK, Homo sapiens, UniProt Q09013)", "One construct used (Q09013 1-629)": "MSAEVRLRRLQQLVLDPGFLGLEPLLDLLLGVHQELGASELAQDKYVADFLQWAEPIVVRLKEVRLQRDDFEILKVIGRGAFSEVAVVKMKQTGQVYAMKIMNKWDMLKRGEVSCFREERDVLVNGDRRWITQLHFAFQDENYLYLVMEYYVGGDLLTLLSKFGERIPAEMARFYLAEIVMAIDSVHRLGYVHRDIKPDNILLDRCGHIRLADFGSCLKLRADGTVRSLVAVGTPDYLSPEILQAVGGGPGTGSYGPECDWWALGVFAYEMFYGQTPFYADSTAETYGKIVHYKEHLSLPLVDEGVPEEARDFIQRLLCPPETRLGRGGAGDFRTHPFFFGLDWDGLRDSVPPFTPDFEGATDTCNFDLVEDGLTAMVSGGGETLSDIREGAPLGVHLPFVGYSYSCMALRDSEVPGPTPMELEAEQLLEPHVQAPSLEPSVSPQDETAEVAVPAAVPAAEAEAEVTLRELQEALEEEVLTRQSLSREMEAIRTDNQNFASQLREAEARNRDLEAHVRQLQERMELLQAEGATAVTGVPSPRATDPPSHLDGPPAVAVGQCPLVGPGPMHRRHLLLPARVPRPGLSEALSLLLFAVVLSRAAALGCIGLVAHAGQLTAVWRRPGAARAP", "note": "Lines come from different studies, so protocols differ."}
{"SMILES": "COc1ccnn2ncc(-c3ccnc(N(C)C)n3)c12", "observed": "binding", "concentration": "1 µM", "remaining binding": "100%"}
{"SMILES": "O=C(NCCCC1CCCCC1)c1ccc(CNC(=O)c2cnn(-c3ccccc3)c2C(F)(F)F)cc1", "observed": "cell-free assay", "method": "competition with immobilised ligand", "concentration": "0.1 µM", "remaining binding": "83%"}
{"SMILES": "CN(C)c1ncc(F)c(-c2cnn3ncccc23)n1", "observed": "binding", "concentration": "1 µM", "remaining binding": "100%"}
{"SMILES": "COc1ncc2cc3ccccc3nc2c1C#N", "observed": "cell-free assay", "method": "competition with immobilised ligand", "concentration": "5 µM", "remaining binding": "100%"}
{"SMILES": "O=c1nc(-c2ccccn2)sc2ccccc12", "observed": "binding", "method": "competition with immobilised ligand", "concentration": "1 µM", "remaining binding": "100%"}
{"SMILES": "C[C@@H]1CCN(c2nccc(-c3cnn4ncccc34)n2)C1", "observed": "binding", "concentration": "1 µM", "remaining binding": "90%"}
{"SMILES": "O=C(c1ccc(Nc2ncc(Cl)c(-c3ccc(Cl)s3)n2)cc1)N1CCC(N2CCCC2)CC1", "observed": "binding", "method": "competition with immobilised ligand", "concentration": "1 µM", "remaining binding": "100%"}
{"SMILES": "C[C@@H](c1ccc(-n2cnc3c(N)ncnc32)cc1)N1CCc2nn(C)c(Cc3ccccc3)c2C1=O", "observed": "binding", "method": "competition with immobilised ligand", "concentration": "0.1 µM", "remaining binding": "86%"}
{"SMILES": "Cc1cnn2ncc(-c3ccnc(N(C)C)n3)c2c1", "observed": "binding", "concentration": "1 µM", "remaining binding": "100%"}
{"SMILES": "C[C@H](c1cccc(C#N)c1)n1cc(Cl)cc(C(N)=O)c1=N", "observed": "cell-free assay", "method": "competition with immobilised ligand", "concentration": "1 µM", "remaining binding": "100%"}
{"SMILES": "O=C(c1ccc(Nc2nccc(-c3cc4ccccc4s3)n2)cc1)N1CCC(N2CCCC2)CC1", "observed": "binding", "method": "competition with immobilised ligand", "concentration": "1 µM", "remaining binding": "100%"}
{"SMILES": "CN(C)c1nccc(-c2cnn3ncccc23)n1", "observed": "binding", "concentration": "1 µM", "remaining binding": "100%"}
{"SMILES": "C=CC(=O)N1CCC(C(=O)NCC(=O)N2CCN(c3nc(-c4cnc(N)nc4C(F)F)nc(N4CCOCC4)n3)CC2)CC1", "observed": "binding", "method": "competition with immobilised ligand", "concentration": "1 µM", "remaining binding": "87%"}
{"SMILES": "O=C(Nc1c[nH]nc1C(=O)NC1CCNCC1)c1cc(F)cc(F)c1", "observed": "binding", "method": "competition with immobilised ligand", "concentration": "1 µM", "remaining binding": "100%"}
{"SMILES": "CC1CCCN1c1nccc(-c2cnn3ncccc23)n1 (stereo not shown)", "observed": "binding", "concentration": "1 µM", "remaining binding": "94%"}
{"SMILES": "CNC(=O)[C@@H]1CC[C@@H](n2c(-c3ccc4cnccc4c3)nc3ccc(C(=O)NCc4cccc(C(N)=O)c4)cc32)C1", "observed": "binding", "method": "competition with immobilised ligand", "concentration": "1 µM", "remaining binding": "86%"}
{"SMILES": "CO[C@@H](C)c1c(Nc2ccc([C@@H](N(C)C(=O)C3CCS(=O)(=O)CC3)C(F)(F)F)cc2)cnc2cc(Cl)nn12", "observed": "cell-free assay", "method": "competition with immobilised ligand", "concentration": "1 µM", "remaining binding": "91%"}
{"SMILES": "O=C(NCCCN1CCOCC1)c1ccc(Nc2ncc(Cl)c(-c3ccc(Cl)s3)n2)cc1", "observed": "binding", "method": "competition with immobilised ligand", "concentration": "1 µM", "remaining binding": "100%"}
{"SMILES": "O=C1CCc2cc(Nc3cc(OC4CCOCC4)c([N+](=O)[O-])cc3Cl)ccc2N1", "observed": "cell-free assay", "method": "competition with immobilised ligand", "concentration": "1 µM", "remaining binding": "96%"}
{"SMILES": "COc1cnc(Nc2cccc(S(N)(=O)=O)c2)nc1N1CCN(c2ccccc2)C(=O)C1", "observed": "binding", "method": "competition with immobilised ligand", "concentration": "1 µM", "remaining binding": "100%"}
{"SMILES": "N[C@H]1CCN(c2nccc(-c3cnn4ncccc34)n2)C1", "observed": "binding", "concentration": "1 µM", "remaining binding": "57%"}
{"SMILES": "CNC(=O)c1ccc(Nc2ncc(C(F)(F)F)c(NCc3nccnc3N(C)S(C)(=O)=O)n2)cc1", "observed": "cell-free assay", "method": "competition with immobilised ligand", "concentration": "0.1 µM", "remaining binding": "16%"}
